SMILES strings stand for the structures. ≈ marks a conversion by molar mass, not a printed value.

A short description of data set [1]: Measured ionization constant (pKa). Format: physicochemical. To be noted: read-out: pKa1. The procedure, abridged: (§1)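 Spectrophotometric titration at 20 ± 1 °C, 0.1 M ionic strength, pH varied with H2SO4 or NaOH made up in the compound stock. Absorbance followed at compound-specific wavelengths chosen from 200–400 nm scans. pKa1 and pKa2 taken as the inflection points of the two-step absorbance vs pH curve.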

Data set [2] can be described thus: Dissociation constant (pKa). Format: physicochemical. To be noted: read-out: pKa2. The procedure, abridged:
as §1

Data set [3] can be described thus: HPLC capacity factor (k'). Format: ADME. In a few lines: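 Ion-pair reversed-phase HPLC on ODS-2 (10 μm) at 45 °C. Mobile phase: 10 mM sodium heptanesulfonate plus 50 mM KH2PO4 (pH 3.5)–methanol 45:55, 1 mL/min. Samples at 100 μg/mL in DMF, injected in duplicate, UV 280 nm. k' = (tR − t0)/t0.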
A short description of data set [4]: Solubility (buffer pH 7.4). Format: physicochemical. To be noted: read-out: S. The procedure, abridged:
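Excess solid shaken in 0.05 M phosphate buffer pH 7.4 for 24 h at 25 °C. Suspension filtered through 0.22 μm, discarding the first portion. Filtrate diluted in 0.1 N HCl or 0.1 N NaOH and read by UV at the compound's absorbance maximum.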

The nature of data set [5]: AUC (0-4 hr) ug/ml/h. It counts as ADME, cell-free. Also on record: time < 4 hr; concentration or dose not given beside the values. To be noted: plasma. The procedure, abridged: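 Mice dosed once orally at 50 mg/kg; blood taken from groups of six mice at 0.5, 1, 2 and 4 h. Serum drug assayed by disk agar diffusion bioassay (Bacillus subtilis ATCC 6633 on Seed Agar, 37 °C, 18 h), giving total activity.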

Another data set has as its system Bacillus cereus. The experiment in a line: In vitro minimum inhibitory concentration for Bacillus cereus ATCC 11778. It counts as functional. In a few lines:
(§2)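 Serial 2-fold agar dilution in Mueller Hinton medium, run alongside a reference quinolone. Inoculum adjusted to 10⁸ cfu/mL; compound range 0.007–16 μg/mL.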

The test system of the next data set is Bacillus subtilis. Put plainly: In vitro minimum inhibitory concentration for Bacillus subtilis ATCC 6633. It counts as functional. In a few lines: as §2
A further data set concerns Escherichia coli. The experiment in a line: In vitro minimum inhibitory concentration for Escherichia coli ATCC 10799. It counts as functional. In a few lines:
as §2

A further data set relates to Enterobacter cloacae. Put plainly: In vitro minimum inhibitory concentration for Enterobacter cloacae ATCC 23355. It counts as functional.
For another data set, the system named is Klebsiella pneumoniae. The experiment in a line: In vitro minimum inhibitory concentration to inhibit Klebsiella pneumoniae ATCC 10031. Format: functional. In a few lines: as §2
Data set [6] deals with Mus musculus. The experiment in a line: Evaluation of efficacy on systemic infections Escherichia coli HM-42, after oral administration in mice. Format: functional. In a few lines:
(§3)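 Single oral dose given immediately after infection, one of four doses per group, chosen from in vitro activity. Survival scored after one week. ED50 (total mg/kg protecting 50%) interpolated from survival rates.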

For data set [7], the system named is Mus musculus. Put plainly: Evaluation of efficacy on systemic infections Pseudomonas aeruginosa HS-116, after oral administration in mice. Format: functional. In a few lines: as §3
Data set [8] relates to Mus musculus. Put plainly: Evaluation of efficacy on systemic infections Staphylococcus aureus HS-93, after oral administration in mice. It counts as functional. The procedure, abridged:
as §3

The next data set has as its system Morganella morganii. Put plainly: In vitro minimum inhibitory concentration for Morganella morganii ATCC 8019. It counts as functional. In a few lines: as §2
In the next data set the test system is Proteus vulgaris. The experiment in a line: In vitro minimum inhibitory concentration for Proteus vulgaris ATCC 8427. Format: functional. In a few lines:
as §2

In data set [9] the test system is Staphylococcus epidermidis. Put plainly: In vitro minimum inhibitory concentration for Staphylococcus epidermidis ATCC 155-1. Format: functional. In a few lines: as §2
In another data set the test system is Staphylococcus aureus. Put plainly: In vitro minimum inhibitory concentration for Staphylococcus aureus ATCC 25178. Format: functional. The procedure, abridged:
as §2

The subject of the next data set is Enterococcus faecalis. Put plainly: In vitro minimum inhibitory concentration for Streptococcus faecalis ATCC 10541. It counts as functional. In a few lines:
as §2

The test system of a further data set is Pseudomonas aeruginosa. Put plainly: In vitro minimum inhibitory concentration for Pseudomonas aeruginosa ATCC 10145. Format: functional. In a few lines: as §2

`CC1(N)CN(c2nc3c(cc2F)c(=O)c(C(=O)O)cn3C2CC2)C1`: the pKa was 6.38 in data set [1] and 8.21 in [2]. Moreover, the “Log k'” value in data set [3] is given as -0.1606. In data set [4], the solubility was found to be 13.9 µg/mL (≈ 41.8 µM).

On to `CN[C@H]1CN(c2cc3c(cc2F)c(=O)c(C(=O)O)cn3C2CC2)[C@@H]1C`, for which the area under the curve (AUC) in data set [5] worked out at 10300 ng·h/mL. Also, the figures for the pKa in data set [1] and in data set [2] were 6.5 and 8.6, respectively. Also, the “Log k'” value in data set [3] came out at 0.179. Also, the solubility in data set [4] was determined as 9.2 µg/mL (≈ 26.6 µM). Moreover, the minimum inhibitory concentration (MIC) against Bacillus cereus came out at 0.12 µg/mL (≈ 0.347 µM); against Bacillus subtilis it was 0.03 µg/mL (≈ 0.0869 µM); in the data set with Escherichia coli, 0.06 µg/mL (≈ 0.174 µM); with Enterobacter cloacae it was 0.03 µg/mL (≈ 0.0869 µM); in the data set on Klebsiella pneumoniae, 0.03 µg/mL (≈ 0.0869 µM); with Morganella morganii, 0.06 µg/mL (≈ 0.174 µM). The MIC is 0.12 µg/mL (≈ 0.347 µM) in the data set on Proteus vulgaris; 0.06 µg/mL (≈ 0.174 µM) in data set [9]; 0.12 µg/mL (≈ 0.347 µM) with Staphylococcus aureus; 0.25 µg/mL (≈ 0.724 µM) in the data set on Enterococcus faecalis; 0.5 µg/mL (≈ 1.45 µM) against Pseudomonas aeruginosa. Further, the ED50 in the data set with Mus musculus [6] amounted to 2 mg/kg; in the data set on Mus musculus [7] it was 80.4 mg/kg; in the data set on Mus musculus [8], 23.3 mg/kg.

Consider `CNC1CN(c2c(F)cc3c(=O)c(C(=O)O)cn(C4CC4)c3c2F)C1`, for which the pKa in [1] was 6.18; in data set [2], 8.44. The “Log k'” value in data set [3] is given as 0.039. In addition, the solubility in [4] was 1.7 µg/mL (≈ 4.87 µM).

For the molecule `CC1(N)CN(c2c(F)cc3c(=O)c(C(=O)O)cn(C4CC4)c3c2Cl)C1`, the pKa in [1] was 6.08; in data set [2] it was 8.45. Moreover, the “Log k'” value in [3] is reported as 0.1061. Also, the solubility in [4] was 1.7 µg/mL (≈ 4.65 µM).

In data set [5], `C[C@H]1[C@H](N)CN1c1c(F)cc2c(=O)c(C(=O)O)cn(C3CC3)c2c1Cl` gave an AUC of 5200 ng·h/mL. Besides, the pKa in data set [1] was 6.04; in data set [2], 8.47. The “Log k'” value in data set [3] is 0.1361. The solubility in [4] came out at 12 µg/mL (≈ 32.8 µM). In addition, the MIC in the data set with Bacillus cereus turned out to be 0.03 µg/mL (≈ 0.082 µM); in the data set on Bacillus subtilis it was 0.03 µg/mL (≈ 0.082 µM); in the data set on Escherichia coli, 0.007 µg/mL (≈ 0.0191 µM); against Enterobacter cloacae it was 0.03 µg/mL (≈ 0.082 µM); with Klebsiella pneumoniae, 0.007 µg/mL (≈ 0.0191 µM); in the data set on Morganella morganii, 0.03 µg/mL (≈ 0.082 µM). For the same molecule, the MIC was determined as 0.03 µg/mL (≈ 0.082 µM) against Proteus vulgaris; 0.03 µg/mL (≈ 0.082 µM) in [9]; 0.03 µg/mL (≈ 0.082 µM) in the data set with Staphylococcus aureus; 0.06 µg/mL (≈ 0.164 µM) in the data set on Enterococcus faecalis; 0.12 µg/mL (≈ 0.328 µM) with Pseudomonas aeruginosa. Moreover, the ED50 in the data set with Mus musculus [6] was 2.8 mg/kg; in the data set on Mus musculus [7] it was 38 mg/kg; with Mus musculus [8] it was 9.6 mg/kg.

In data set [5], `CN[C@H]1CN(c2c(F)cc3c(=O)c(C(=O)O)cn(C4CC4)c3c2F)[C@@H]1C` returned an exposure (AUC) of 20800 ng·h/mL. The pKa in data set [1] stood at 6.13; in [2] it was 8.5. In addition, the “Log k'” value in data set [3] was 0.292. The solubility in data set [4] came to 13.1 µg/mL (≈ 36.1 µM). The minimal inhibitory concentration (MIC) was found to be 0.06 µg/mL (≈ 0.165 µM) in the data set with Bacillus cereus; 0.03 µg/mL (≈ 0.0826 µM) against Bacillus subtilis; 0.06 µg/mL (≈ 0.165 µM) against Escherichia coli; 0.03 µg/mL (≈ 0.0826 µM) with Enterobacter cloacae; 0.03 µg/mL (≈ 0.0826 µM) with Klebsiella pneumoniae; 0.06 µg/mL (≈ 0.165 µM) in the data set on Morganella morganii. Further, the MIC against Proteus vulgaris turned out to be 0.12 µg/mL (≈ 0.33 µM); in data set [9], 0.06 µg/mL (≈ 0.165 µM); in the data set with Staphylococcus aureus it was 0.06 µg/mL (≈ 0.165 µM); in the data set on Enterococcus faecalis, 0.5 µg/mL (≈ 1.38 µM); in the data set on Pseudomonas aeruginosa it was 0.5 µg/mL (≈ 1.38 µM). For the same molecule, the ED50 is 2.3 mg/kg in the data set on Mus musculus [6], 70.5 mg/kg in the data set on Mus musculus [7] and 11.2 mg/kg with Mus musculus [8].

Take `CN(C)C1CN(c2c(F)cc3c(=O)c(C(=O)O)cn(C4CC4)c3c2F)C1`: the pKa is 6 in data set [1] and 8.14 in data set [2]. Further, in [3], the “Log k'” value was 0.584. Further, the solubility in data set [4] came to 58 µg/mL (≈ 160 µM).

In general, AUC refers to concentration integrated over time. The MIC is the lowest concentration that inhibits growth of the organism. By ED50 is commonly meant the dose that gives a 50% effect, or the effect in half of the subjects.

These data come from ChEMBL document CHEMBL1127424, “7-azetidinylquinolones as antibacterial agents. 2. Synthesis and biological activity of 7-(2,3-disubstituted-1-azetidinyl)-4-oxoquinoline- and -1,8-naphthyridine-3-carboxylic acids. Properties and structure-activity relationships of quinolones with an azetidine moiety” (J Med Chem, 1994).
